Data: ChEMBL document CHEMBL1126560, “Endothelin-1 analogues substituted at both position 18 and 19: highly potent endothelin antagonists with no selectivity for either receptor subtype ETA or ETB” (J Med Chem, 1993)

Assays:
Mus musculus = species on record: Mus musculus; assay: Compound induced increase in cystolic free ca+2 concentration in murine peritoneal macrophages was measured; format: functional
In short: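 Murine peritoneal macrophages from male ICR mice given ip 10% protease peptone 3 days before, adhered 1.5 h at 37 °C, fura-2 AM loaded (4 μM, 24 °C, 1.5 h). Fura-2 fluorescence ratio (340/380 nm excitation, 505 nm emission) at 37 °C. Compound at 100 nM; rise expressed as % of 100 nM ET-1 response.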

[1] = molecular target: T1, Endothelin-1 receptor (Sus scrofa) (UniProt Q29010); assay: Endothelin A receptor agonist activity as maximum vasoconstriction in porcine coronary artery; format: functional, tissue-based
T1 sequence (whole entry): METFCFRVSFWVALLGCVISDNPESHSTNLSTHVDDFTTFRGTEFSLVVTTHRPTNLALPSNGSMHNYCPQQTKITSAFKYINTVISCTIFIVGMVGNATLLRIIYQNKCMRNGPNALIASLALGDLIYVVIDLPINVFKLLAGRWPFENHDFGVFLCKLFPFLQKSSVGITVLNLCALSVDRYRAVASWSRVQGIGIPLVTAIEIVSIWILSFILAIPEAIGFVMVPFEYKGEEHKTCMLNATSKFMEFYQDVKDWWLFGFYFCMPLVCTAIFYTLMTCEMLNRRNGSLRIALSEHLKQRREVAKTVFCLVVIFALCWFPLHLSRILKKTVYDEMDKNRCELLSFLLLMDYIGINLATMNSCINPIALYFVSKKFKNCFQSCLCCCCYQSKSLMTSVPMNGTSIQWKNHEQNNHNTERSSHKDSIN
In short: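 Porcine right coronary artery, endothelium-denuded helical strips in Krebs-Henseleit, 37 °C, isometric tension. Compound applied cumulatively, up to 1 μM. Maximal contraction expressed as % of 60 mM KCl-induced tension; n in parentheses.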

[2] = molecular target: Endothelin receptor, ET-A/ET-B (Homo sapiens) (UniProt P24530+P25101); assay: Antagonism of sarafotoxin S6c-induced vasoconstriction in rabbit pulmonary artery at both ETA and ETB receptors; format: functional; settings: Oryctolagus cuniculus; target entry is the homologue from another species
Endothelin receptor, ET-A/ET-B (Homo sapiens), sequence (P24530 whole entry, looked up): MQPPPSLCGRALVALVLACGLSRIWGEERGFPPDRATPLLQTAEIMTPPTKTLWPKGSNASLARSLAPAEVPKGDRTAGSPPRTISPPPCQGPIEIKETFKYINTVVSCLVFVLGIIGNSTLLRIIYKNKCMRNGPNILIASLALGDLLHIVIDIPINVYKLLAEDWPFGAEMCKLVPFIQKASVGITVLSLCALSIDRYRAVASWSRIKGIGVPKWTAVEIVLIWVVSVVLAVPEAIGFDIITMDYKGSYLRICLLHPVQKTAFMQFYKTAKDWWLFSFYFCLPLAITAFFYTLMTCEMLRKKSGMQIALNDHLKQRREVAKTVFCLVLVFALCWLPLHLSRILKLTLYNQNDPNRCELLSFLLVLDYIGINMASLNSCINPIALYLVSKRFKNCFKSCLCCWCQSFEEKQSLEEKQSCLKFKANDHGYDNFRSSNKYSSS
Endothelin receptor, ET-A/ET-B (Homo sapiens), sequence (P25101 whole entry, looked up): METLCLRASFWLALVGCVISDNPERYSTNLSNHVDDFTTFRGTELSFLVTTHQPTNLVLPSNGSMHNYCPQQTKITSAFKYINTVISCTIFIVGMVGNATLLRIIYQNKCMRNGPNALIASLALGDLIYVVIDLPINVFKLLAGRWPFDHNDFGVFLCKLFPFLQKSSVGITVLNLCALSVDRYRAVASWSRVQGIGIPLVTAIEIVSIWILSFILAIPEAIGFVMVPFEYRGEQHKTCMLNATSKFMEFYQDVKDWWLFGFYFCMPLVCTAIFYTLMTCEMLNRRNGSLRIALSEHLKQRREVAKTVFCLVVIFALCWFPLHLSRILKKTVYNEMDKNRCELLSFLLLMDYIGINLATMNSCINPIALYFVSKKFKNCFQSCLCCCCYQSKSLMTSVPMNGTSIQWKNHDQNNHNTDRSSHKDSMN
In short: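 Rabbit pulmonary artery, endothelium-denuded 5-mm rings in Krebs-Henseleit, 95% O2-5% CO2, 37 °C, isometric tension. Compound added 15 min before cumulative sarafotoxin S6c. Tension normalized to 60 mM KCl response. Antagonism given as pA2 (van Rossum) or pD2' value; n in parentheses.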

Endothelin-1 receptor [3] = molecular target: T2, Endothelin-1 receptor (Sus scrofa, UniProt Q29010); assay: ETA receptor antagonist activity was measured by inhibition of ET-1 induced vasoconstriction in isolated porcine coronary artery; format: functional, tissue-based; settings: read-out: pA2 (converted)
T2 sequence (Q29010 whole entry): T1 sequence (whole entry)
In short: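 Porcine right coronary artery, endothelium-denuded 2 × 5-mm helical strips in Krebs-Henseleit, 95% O2-5% CO2, 37 °C, isometric tension. Compound added 15 min before cumulative ET-1. Tension normalized to 60 mM KCl. pA2 by van Rossum's method; n in parentheses.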

Endothelin-1 receptor [4] = molecular target: T2, Endothelin-1 receptor; assay: Tested for the competitive binding versus [125I]- ET-1 determined in porcine cardiac ventricular membrane for Endothelin A receptor
In short: (§1)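 Membranes (porcine cardiac ventricle at 12 μg/mL for ETA; bovine cerebrum at 150 μg/mL for ETB) in pH 7.2 Tris/EGTA/Mg acetate/0.1% BSA buffer with protease inhibitors. Incubated with 100 pM [125I]ET-1 and varied compound for 1 h at 25 °C, then filtered and counted by gamma counter. IC50 given as mean ± SEM of ≥3 determinations.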

[5] = molecular target: T3, Endothelin receptor type B (Bos taurus, UniProt P28088); assay: Tested for the competitive binding versus [125I]- ET-1 determined in bovine cerebrum membrane for Endothelin B receptor; format: cell membranes; in short: as §1
T3 sequence (P28088 whole entry): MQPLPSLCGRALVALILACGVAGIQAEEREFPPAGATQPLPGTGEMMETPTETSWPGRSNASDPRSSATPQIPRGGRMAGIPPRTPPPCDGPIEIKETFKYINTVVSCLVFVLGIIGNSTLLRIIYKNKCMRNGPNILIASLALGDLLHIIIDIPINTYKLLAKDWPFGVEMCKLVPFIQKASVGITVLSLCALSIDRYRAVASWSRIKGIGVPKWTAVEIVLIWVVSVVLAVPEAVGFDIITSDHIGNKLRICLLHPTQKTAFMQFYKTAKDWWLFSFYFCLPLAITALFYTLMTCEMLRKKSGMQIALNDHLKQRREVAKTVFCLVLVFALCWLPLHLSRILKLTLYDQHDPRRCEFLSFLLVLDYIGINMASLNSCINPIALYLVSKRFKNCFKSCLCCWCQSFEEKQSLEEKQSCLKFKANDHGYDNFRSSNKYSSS

SMILES | [Ca2+] increase (Mus musculus) | Kb (Endothelin-1 receptor [3]) [nM] | IC50 (Endothelin-1 receptor [4]) [nM] | IC50 [5] [nM] | also measured
CC[C@H](C)[C@H](NC(=O)[C@H](CC(C)(C)C)NC(=O)[C@@H](NC(=O)[C@H](CC(C)C)NC(=O)[C@H](Cc1c[nH]cn1)NC(=O)[C@@H]1CSSC[C@H](N)C(=O)N[C@@H](CO)C(=O)N[C@H]2CSSC[C@H](NC(=O)[C@H](CCC(=O)O)NC(=O)[C@H](CCCCN)NC(=O)[C@H](CC(=O)O)NC(=O)[C@H](CCSC)NC(=O)[C@H](CC(C)C)NC(=O)[C@H](CO)NC(=O)[C@H](CO)NC2=O)C(=O)N[C@@H](C(C)C)C(=O)N[C@@H](Cc2ccc(O)cc2)C(=O)N[C@@H](Cc2ccccc2)C(=O)N1)[C@@H](C)O)C(=O)N[C@@H](Cc1c[nH]c2ccccc12)C(=O)O | 0 |  |  |  | 
CC[C@H](C)[C@H](NC(=O)[C@H](CC1CCCCC1)NC(=O)[C@@H](NC(=O)[C@H](CC(C)C)NC(=O)[C@H](Cc1c[nH]cn1)NC(=O)[C@@H]1CSSC[C@@H](N)C(=O)N[C@@H](CO)C(=O)N[C@@H]2CSSC[C@H](NC(=O)[C@H](CCC(=O)O)NC(=O)[C@@H](CCCCN)NC(=O)[C@@H](CC(=O)O)NC(=O)[C@@H](CCSC)NC(=O)[C@H](CC(C)C)NC(=O)[C@@H](CO)NC(=O)[C@H](CO)NC2=O)C(=O)N[C@@H](C(C)C)C(=O)N[C@H](Cc2ccc(O)cc2)C(=O)N[C@@H](Cc2ccccc2)C(=O)N1)[C@@H](C)O)C(=O)N[C@@H](Cc1c[nH]c2ccccc12)C(=O)O |  |  |  |  | Max vasoconstriction [1]: 2; pD2 [2]: 7.8
CC[C@H](C)[C@H](NC(=O)[C@H](CC(C)C)NC(=O)[C@@H](NC(=O)[C@H](CC(C)C)NC(=O)[C@H](Cc1c[nH]cn1)NC(=O)[C@@H]1CSSC[C@H](N)C(=O)N[C@@H](CO)C(=O)N[C@H]2CSSC[C@H](NC(=O)[C@H](CCC(=O)O)NC(=O)[C@H](CCCCN)NC(=O)[C@H](CC(=O)O)NC(=O)[C@H](CCSC)NC(=O)[C@H](CC(C)C)NC(=O)[C@H](CO)NC(=O)[C@H](CO)NC2=O)C(=O)N[C@@H](C(C)C)C(=O)N[C@@H](Cc2ccc(O)cc2)C(=O)N[C@@H](Cc2ccccc2)C(=O)N1)[C@@H](C)O)C(=O)N[C@@H](Cc1c[nH]c2ccccc12)C(=O)O [listing 1 of 2 here] |  | 20 | 0.42 | 0.17 | 
CC[C@H](C)[C@H](NC(=O)[C@H](CC(=O)O)NC(=O)[C@H](CC(C)C)NC(=O)[C@H](Cc1c[nH]cn1)NC(=O)[C@@H]1CSSC[C@H](NC(=O)[C@H](CCC(=O)O)NC(=O)[C@H](CCCCN)NC(=O)[C@H](CC(=O)O)NC(=O)[C@H](CCSC)NC(=O)[C@H](CC(C)C)NC(=O)[C@H](CO)NC(=O)[C@H](CO)NC(=O)[C@@H]2CSSC[C@H](N)C(=O)N[C@@H](CO)C(=O)N2)C(=O)N[C@@H](C(C)C)C(=O)N[C@@H](Cc2ccc(O)cc2)C(=O)N[C@@H](Cc2ccccc2)C(=O)N1)C(=O)N[C@H](C(=O)N[C@@H](Cc1c[nH]c2ccccc12)C(=O)O)[C@@H](C)CC | 100 |  |  |  | 
CC[C@H](C)[C@H](NC(=O)[C@H](CC(C)C)NC(=O)[C@@H](NC(=O)[C@H](CC(C)C)NC(=O)[C@H](Cc1c[nH]cn1)NC(=O)[C@@H]1CSSC[C@H](N)C(=O)N[C@@H](CO)C(=O)N[C@H]2CSSC[C@H](NC(=O)[C@H](CCC(=O)O)NC(=O)[C@H](CCCCN)NC(=O)[C@H](CC(=O)O)NC(=O)[C@H](CCSC)NC(=O)[C@H](CC(C)C)NC(=O)[C@H](CO)NC(=O)[C@H](CO)NC2=O)C(=O)N[C@@H](C(C)C)C(=O)N[C@@H](Cc2ccc(O)cc2)C(=O)N[C@@H](Cc2ccccc2)C(=O)N1)[C@@H](C)O)C(=O)N[C@@H](Cc1c[nH]c2ccccc12)C(=O)O [listing 2 of 2 here] | 28 |  |  |  | 
CC[C@H](C)[C@H](NC(=O)[C@H](CC(=O)O)NC(=O)[C@H](CC(C)C)NC(=O)[C@H](Cc1c[nH]cn1)NC(=O)[C@@H]1CSSC[C@H](N)C(=O)N[C@@H](CO)C(=O)N[C@H]2CSSC[C@H](NC(=O)[C@H](CCC(=O)O)NC(=O)[C@H](CCCCN)NC(=O)[C@H](CC(=O)O)NC(=O)[C@H](CCSC)NC(=O)[C@H](CC(C)C)NC(=O)[C@H](CO)NC(=O)[C@H](CO)NC2=O)C(=O)N[C@@H](C(C)C)C(=O)N[C@@H](Cc2ccc(O)cc2)C(=O)N[C@@H](Cc2ccccc2)C(=O)N1)C(=O)N[C@H](C(=O)N[C@@H](Cc1c[nH]c2ccccc12)C(=O)O)[C@@H](C)CC [ENDOTHELIN] | 100 |  | 0.15 | 0.12 | 
CC[C@H](C)[C@H](NC(=O)[C@H](CC(C)C)NC(=O)[C@H](CC(C)C)NC(=O)[C@H](Cc1cnc[nH]1)NC(=O)[C@@H]1CSSC[C@H](N)C(=O)N[C@@H](CO)C(=O)N[C@H]2CSSC[C@H](NC(=O)[C@H](CCC(=O)O)NC(=O)[C@H](CCCCN)NC(=O)[C@H](CC(=O)O)NC(=O)[C@H](CCSC)NC(=O)[C@H](CC(C)C)NC(=O)[C@H](CO)NC(=O)[C@H](CO)NC2=O)C(=O)N[C@@H](C(C)C)C(=O)N[C@@H](Cc2ccc(O)cc2)C(=O)N[C@@H](Cc2ccccc2)C(=O)N1)C(=O)N[C@H](C(=O)N[C@@H](Cc1c[nH]c2ccccc12)C(=O)O)[C@@H](C)CC |  | 5010 | 8.6 | 0.45 | 
CC[C@H](C)[C@H](NC(=O)[C@@H](NC(=O)[C@H](CC(C)C)NC(=O)[C@H](Cc1c[nH]cn1)NC(=O)[C@@H]1CSSC[C@H](N)C(=O)N[C@@H](CO)C(=O)N[C@H]2CSSC[C@H](NC(=O)[C@H](CCC(=O)O)NC(=O)[C@H](CCCCN)NC(=O)[C@H](CC(=O)O)NC(=O)[C@H](CCSC)NC(=O)[C@H](CC(C)C)NC(=O)[C@H](CO)NC(=O)[C@H](CO)NC2=O)C(=O)N[C@@H](C(C)C)C(=O)N[C@@H](Cc2ccc(O)cc2)C(=O)N[C@@H](Cc2ccccc2)C(=O)N1)[C@@H](C)O)C(=O)N[C@H](C(=O)N[C@@H](Cc1c[nH]c2ccccc12)C(=O)O)[C@@H](C)CC |  |  | 0.19 | 0.33 | 
CC[C@H](C)[C@H](NC(=O)[C@H](CC1CCCCC1)NC(=O)[C@@H](NC(=O)[C@H](CC(C)C)NC(=O)[C@H](Cc1c[nH]cn1)NC(=O)[C@@H]1CSSC[C@H](N)C(=O)N[C@@H](CO)C(=O)N[C@H]2CSSC[C@H](NC(=O)[C@H](CCC(=O)O)NC(=O)[C@H](CCCCN)NC(=O)[C@H](CC(=O)O)NC(=O)[C@H](CCSC)NC(=O)[C@H](CC(C)C)NC(=O)[C@H](CO)NC(=O)[C@H](CO)NC2=O)C(=O)N[C@@H](C(C)C)C(=O)N[C@@H](Cc2ccc(O)cc2)C(=O)N[C@@H](Cc2ccccc2)C(=O)N1)[C@@H](C)O)C(=O)N[C@@H](Cc1c[nH]c2ccccc12)C(=O)O [listing 1 of 2 here] |  | 20 | 0.61 | 0.42 | 
CC[C@H](C)[C@H](NC(=O)[C@H](CC1CCCCC1)NC(=O)[C@@H](NC(=O)[C@H](CC(C)C)NC(=O)[C@H](Cc1c[nH]cn1)NC(=O)[C@@H]1CSSC[C@H](N)C(=O)N[C@@H](CO)C(=O)N[C@H]2CSSC[C@H](NC(=O)[C@H](CCC(=O)O)NC(=O)[C@H](CCCCN)NC(=O)[C@H](CC(=O)O)NC(=O)[C@H](CCSC)NC(=O)[C@H](CC(C)C)NC(=O)[C@H](CO)NC(=O)[C@H](CO)NC2=O)C(=O)N[C@@H](C(C)C)C(=O)N[C@@H](Cc2ccc(O)cc2)C(=O)N[C@@H](Cc2ccccc2)C(=O)N1)[C@@H](C)O)C(=O)N[C@@H](Cc1c[nH]c2ccccc12)C(=O)O [listing 2 of 2 here] | 10 |  |  |  | 
